Active and inactive are the calls of the source. No cut-off for these calls is given here.
Legend:
[1] = tested on: UMSCC23; assay: Induction of apoptosis in human UMSCC23 cells assessed as increase in GADD45alpha mRNA expression at antiproliferative IC50 over 36 hrs by RT-qPCR analysis; format: functional, cell-based
Procedure, shortened: (§1)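 OCSCC cultures treated at the IC50 from the ATP proliferation assay. cDNA libraries were made from the treated cells and analysed for apoptotic transcripts by Taqman RT-qPCR. Three independent experiments were run, each in triplicate, with error bars given as SEM.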

[2] = tested on: HN12; assay: Induction of apoptosis in human HN12 cells assessed as increase in DR5 mRNA expression at antiproliferative IC50 over 36 hrs by RT-qPCR analysis; format: functional, cell-based; procedure, shortened: as §1
[3] = Permeability of the compound at 100 uM after 6 hrs by PAMPA; format: ADME
[4] = tested on: UMSCC23; assay: Induction of apoptosis in human UMSCC23 cells assessed as increase in DR5 mRNA expression at antiproliferative IC50 over 36 hrs by RT-qPCR analysis; format: functional, cell-based; procedure, shortened: as §1
[5] = tested on: HN12; assay: Induction of apoptosis in human HN12 cells assessed as increase in NOXA mRNA expression at antiproliferative IC50 over 36 hrs by RT-qPCR analysis; format: functional, cell-based; procedure, shortened: as §1
[6] = tested on: HN12; assay: (§2) Antiproliferative activity against human HN12 cells after 48 hrs by ATP-based Cell Titer-Glo assay; format: functional
Procedure, shortened: (§3)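 OCSCC cells cultured with increasing concentrations of purified compound (98% by UPLC-PDA). Read-out was ATP-based luminescent proliferation. Exposure is given as 48 h in the figure legend and 36 h in the text. IC50 values were taken from the dose-response curves. Error bars are SD.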

[7] = as §2; format: functional; settings: HN12, 48 h; procedure, shortened: as §3
[8] = tested on: UMSCC23; assay: Antiproliferative activity against human UMSCC23 cells after 48 hrs by ATP-based Cell Titer-Glo assay; format: functional; settings: for IC50: UMSCC23, 48 h; procedure, shortened: as §3
[9] = tested on: UMSCC23; assay: Induction of apoptosis in human UMSCC23 cells assessed as increase in Bcl2 mRNA expression at antiproliferative IC50 over 36 hrs by RT-qPCR analysis; format: functional, cell-based; procedure, shortened: as §1
[10] = tested on: HN12; assay: Induction of apoptosis in human HN12 cells assessed as increase in GADD45alpha mRNA expression at antiproliferative IC50 over 36 hrs by RT-qPCR analysis; format: functional, cell-based; procedure, shortened: as §1
[11] = tested on: HN12; assay: Induction of apoptosis in human HN12 cells assessed as increase in Bcl2 mRNA expression at antiproliferative IC50 over 36 hrs by RT-qPCR analysis; format: functional, cell-based; procedure, shortened: as §1
[12] = tested on: UMSCC23; assay: Induction of apoptosis in human UMSCC23 cells assessed as increase in NOXA mRNA expression at antiproliferative IC50 over 36 hrs by RT-qPCR analysis; format: functional, cell-based; procedure, shortened: as §1
[13] = tested on: HN12; assay: Induction of apoptosis in human HN12 cells assessed as genomic DNA laddering after 48 hrs by agarose gel electrophoresis method; format: functional, cell-based
Procedure, shortened: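 HN12 cells treated for 48 h at the proliferation-assay IC50 and at a semilog dose above and below it. Genomic DNA was resolved electrophoretically and scored for laddering.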

Compound | Activity [1] | Activity [2] | permeability [3] | Activity [4] | Activity [5] | Activity [6] | IC50 [7] | Activity [8] | IC50 [8] | Activity [9] | Activity [10] | Activity [11] | Activity [12] | Activity [13]
C=CC1=C[C@@H]2[C@@H]3O[C@]4(CC[C@H](O4)[C@@H](C)C[C@@H](O)C3=O)C[C@H](O)C3=NCC[C@@]32CC1 | Active | Active | 54% | Active | Active | Dose-dependent effect | 2.8 nM | Dose-dependent effect | 3.2 nM | Active | Active | Active | Active | Active
C[C@]12C=CC(=O)C=C1CC[C@@H]1[C@@H]2C(=O)C[C@@]2(C)[C@H]1CC[C@]2(O)C(=O)CO [PREDNISONE] | – | – | 12% | – | – | – | – | – | – | – | – | – | – | –
C=CC1=C[C@@H]2[C@@H]3O[C@](O)(CC[C@H](O)[C@@H](C)C[C@@H](O)C3=O)CC(=O)C3=NCC[C@@]32CC1 | Active | Active | 35% | Active | Active | – | 116 nM | – | 229 nM | Active | Active | Active | Active | Active

From ChEMBL document CHEMBL4330180, “Identification of Portimine B, a New Cell Permeable Spiroimine That Induces Apoptosis in Oral Squamous Cell Carcinoma” (ACS Med Chem Lett, 2019)
